The term IC50 denotes the point on the concentration scale where inhibition reaches its midpoint. Low readings indicate inhibition by little substance, high ones a need for much substance.

Each structure is given as a SMILES string. A value given as a limit tells only on which side of the number the result lay.

For the test, the system named is MCF7. In words: Cytotoxicity against human MCF7 cells after 96 hrs by MTT assay. To be noted: MCF7, 96 h. It counts as functional, cell-based. The method, boiled down:
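MCF7 breast cancer cells; MTT growth assay with cisplatin as positive control. IC50 taken from cytotoxicity (concentration-response) plots and reported with SEM.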
In general terms: Tetrazolium dyes change colour on reduction, which living cells bring about.
`COC1=C(OC)C(=O)c2c(cc3c([nH]c(=O)n3C)c2-c2ccc(OC)cc2)C1=O` showed an IC50 of 91.9 µM. `COC1=C(OC)C(=O)c2c(cc3c(nc(N)n3C)c2-c2ccc(OC)cc2)C1=O`: the IC50 was 43.8 µM. Compared with the last molecule, the IC50 is about 2.1-fold lower. On to `COc1ccc(-c2c3cc(OC)c(OC)cc3cc3c2nc(N)n3C)cc1`, for which the IC50 worked out at 28.8 µM. `COc1ccc(-c2c3nc(N)n(C)c3cc3cc(OC)c(OC)c(OC)c23)cc1` came in with an IC50 greater than 100 µM. Next, `COc1ccc(-c2c3cc(OCc4ccccc4)c(OC)cc3cc3c2ncn3C)cc1`: 92 µM. Molecule `COc1ccc(-c2c3cc(OC)c(OC)cc3cc3c2ncn3C)cc1` yielded an IC50 of 28 µM. The molecule `COc1ccc(-c2c3ncn(C)c3cc3cc(OC)c(OC)c(OC)c23)cc1` registered an IC50 of 99.8 µM.

In the case of `COC1=C(OC)C(=O)c2c(cc3c(ncn3C)c2-c2ccc(OC)cc2)C1=O`, the IC50 was found to be 41.1 µM. Take `COc1ccc(-c2c3[nH]c(=O)n(C)c3cc3cc(OC)c(OC)c(OC)c23)cc1`: half-maximal inhibition (IC50) required 29.9 µM. The IC50 values of the last two molecules are within 1.5-fold of each other.

With `COc1ccc(-c2c3cc(OC)c(OC)c(OC)c3cc3c2nc(N)n3C)cc1`, the midpoint of inhibition, the IC50, lay at 22.7 µM.

The molecule `COc1ccc(-c2c3cc(OC)c(OC)c(OC)c3cc3c2ncn3C)cc1` had an IC50 of 68.2 µM. This IC50 is about 3-fold higher than that of the molecule before. For the molecule `COc1ccc(-c2c3cc(O)c(OC)cc3cc3c2ncn3C)cc1`, the IC50 is greater than 100 µM. Next, `COc1ccc(-c2c3cc(O)c(OC)cc3cc3c2[nH]c(=N)n3C)cc1` [KEALIININE A]: 23.4 µM.

These data come from ChEMBL document CHEMBL2440101, “Total syntheses and cytotoxicity of kealiiquinone, 2-deoxy-2-aminokealiiquinone and analogs” (Bioorg Med Chem Lett, 2013).
